{
  "source": "ChEMBL document CHEMBL3112517",
  "about": "“Identification of dihydrostilbenes in Pholidota chinensis as a new scaffold for GABAA receptor modulators” (Bioorg Med Chem, 2014)",
  "key": {"[1]": {"assay": "(§1) Potency index, ratio of compound activity for modulation of rat GABAA alpha1beta2gamma2S receptor assessed as EC3 to 10 GABA-induced chloride ion current to midazolam activity for modulation of GABAA alpha1beta2gamma2S receptor (unknown origin) assessed as potentiation of EC5 to 10 GABA-induced chloride ion current"}, "[2]": {"assay": "as §1, with “triazolam” for “midazolam”"}, "[3]": {"biological_target": "GABA-A receptor; alpha-1/beta-3/gamma-2 (Homo sapiens) (UniProt P14867+P18507+P28472)", "assay": "Modulation of GABAA alpha1beta3gamma2S receptor (unknown origin) expressed in Xenopus laevis oocytes assessed as potentiation of EC3 to 10 GABA-induced chloride ion current at holding potential -70 mV 1 to 300 uM by two-microelectrode voltage clamp assay relative to GABA-treated control", "format": "cell-based"}, "[4]": {"assay": "Modulation of GABAA alpha4beta2gamma2S receptor (unknown origin) expressed in Xenopus laevis oocytes assessed as potentiation of EC3 to 10 GABA-induced chloride ion current at holding potential -70 mV by two-microelectrode voltage clamp assay", "format": "cell-based", "details": "Homo sapiens"}, "Rattus norvegicus": {"organism": "Rattus norvegicus", "assay": "Allosteric modulation of rat GABAA alpha1beta2gamma2S receptor expressed in Xenopus laevis oocytes assessed as potentiation of GABA-induced chloride ion current at holding potential -70 mV at 100 uM by two-microelectrode voltage clamp assay relative to GABA-treated control", "format": "cell-based", "outline": "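Stage V–VI Xenopus laevis oocytes were injected with 50 nL of rat α1, β2 and γ2S cRNA mixed 1:1:10 (about 300–3000 pg/nL per subunit), stored at 18 °C in ND96, and recorded on days 1–5. Two-electrode clamp was at −70 mV in pH 7.4 HEPES bath. Compound was applied by fast perfusion with GABA EC3–10, in 1% DMSO final. Enhancement = I(GABA+Comp)/IGABA − 1.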"}},
  "data": [
    {"compound": "COc1cc(O)cc(CCc2cccc(O)c2)c1", "note": "[BATATASIN III]", "values": [
      {"measurement": "Ratio", "setting": "[1]", "value": 4},
      {"measurement": "Ratio", "setting": "[2]", "value": 4},
      {"measurement": "Imax", "setting": "[3]", "value": 1250, "unit": "%"},
      {"measurement": "EC50", "setting": "[4]", "value": 26.2, "unit": "µM"},
      {"measurement": "Activity", "setting": "Rattus norvegicus", "value": 628, "unit": "%"}
    ]}
  ]
}
